48 compounds from PubChem BioAssay AID463185 (Molecular Libraries Program, Specialized Chemistry Center, …, 2010) can be followed below.

Active and inactive are the calls of the source.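 Rule for the calls: active = IC50 at or below 10 µM; inactive = the rest.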

For the test, the system named is HeLa UbG76V-GFP reporter degradation, GFP imaging. Kind of test: inhibitors of p97-dependent reporter degradation, dose response, imaging, human cells (AID 463185). A digest of the protocol:
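Assay system – UbG76V-GFP reporter HeLa cells · Buffer or medium – 2.5% FBS medium plus cycloheximide 50 µg/mL · Reagent – MG132 4 µM pretreatment for reporter buildup before chase · Incubation – 1 h MG132, chase read 70–170 min · Measured by – cell imaging of GFP fluorescence, mean of about 500 cells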

The IC50 is the concentration at which inhibition is half-maximal. `Cc1cccc(CNc2nc(NCc3ccccc3)c3ccccc3n2)c1`: the half-inhibitory concentration (IC50) was 4.1 µM.

Turning to `COc1ccccc1CNc1nc(NCc2ccccc2)c2ccccc2n1`, the IC50 is 4.8 µM.

On to `c1ccc(CNc2nc(NCc3ccccc3)c3ccccc3n2)cc1`, for which the IC50 is 2.3 µM.

As for `N#C/C(=C(\O)COC(=O)c1ccccc1Cc1ccccc1)c1nc2ccccc2[nH]1`, the IC50 was 3.4 µM.

`CCCOc1ccc(C(=O)CCC(=O)OC/C(O)=C(/C#N)c2nc3ccccc3[nH]2)cc1`: the IC50 was 6.1 µM.

Regarding `N#C/C(=C(\O)COC(=O)C1COc2ccccc2O1)c1nc2ccccc2[nH]1` (stereo not drawn), the IC50 is 10 µM.

As to `N#C/C(=C(\O)COC(=O)COc1ccc(Cl)cc1)c1nc2ccccc2[nH]1`, the half-maximal inhibitory concentration (IC50) is 2.6 µM.

With `COc1cccc(Nc2nc(N)nc(CCl)n2)c1`, the IC50 was 23 µM (inactive).

Turning to `Cc1cccc(Nc2nc(N)nc(CCl)n2)c1C`, the IC50 is 27 µM (inactive).

With `Fc1cccc(CNc2nc(NCc3ccccc3)c3ccccc3n2)c1`, the IC50 was 1.1 µM.

With `N#C/C(=C(\O)COC(=O)CNc1ccc(C(F)(F)F)cc1[N+](=O)[O-])c1nc2ccccc2[nH]1`, the IC50 is 6.5 µM.

As to `Brc1cccc(CNc2nc(NCc3ccccc3)c3ccccc3n2)c1`, the IC50 was 1.3 µM.

Consider `Brc1ccc(CNc2nc(NCc3ccccc3)c3ccccc3n2)cc1`, for which the IC50 was 6.7 µM.

On to `Nc1nc(CCl)nc(Nc2ccc(Cl)c(Cl)c2)n1`, for which the IC50 is 5.7 µM.

In the case of `CCc1nc2ccccc2n1CC(=O)OC/C(O)=C(/C#N)c1nc2ccccc2[nH]1`, the IC50 is 7.2 µM.

As for `Nc1nc(CCl)nc(Nc2cccc3ccccc23)n1`, the IC50 was 14 µM (inactive).

As to `CC(C)c1ccc(Nc2nc(N)nc(CCl)n2)cc1`, the IC50 is 14 µM (inactive).

With `N#C/C(=C(\O)COC(=O)COc1cccc(Br)c1)c1nc2ccccc2[nH]1`, the IC50 is 5.9 µM.

As for `Nc1nc(CCl)nc(N2CCc3ccccc32)n1`, the IC50 is 10.4 µM (inactive).

Turning to `Nc1nc(CCl)nc(Nc2ccc(F)cc2)n1`, the IC50 was 31 µM (inactive).

Take `Nc1nc(CCl)nc(Nc2ccc(Cl)cc2)n1`: the concentration for half-maximal inhibition (IC50) was 8 µM.

For the compound `Cc1cc(C)cc(OCC(=O)OC/C(O)=C(/C#N)c2nc3ccccc3[nH]2)c1`, the IC50 was 13 µM (inactive).

For the compound `Brc1ccccc1CNc1nc(NCc2ccccc2)c2ccccc2n1`, the IC50 was 6.7 µM.

As to `Clc1cccc(CNc2nc(NCc3ccccc3)c3ccccc3n2)c1`, the IC50 was 3.7 µM.

Consider `Nc1nc(Nc2cccc(Cl)c2)nc(C(Cl)Cl)n1`, for which the IC50 is 13 µM (inactive).

Consider `Clc1ccccc1CNc1nc(NCc2ccccc2)c2ccccc2n1`, for which the IC50 is 4.1 µM.

Turning to `Cc1cccc(C)c1OCC(=O)OC/C(O)=C(/C#N)c1nc2ccccc2[nH]1`, the IC50 is 15 µM (inactive).

With `Clc1ccc(CNc2nc(NCc3ccccc3)c3ccccc3n2)cc1Cl`, the IC50 was 4.6 µM.

For `Nc1nc(CCl)nc(N(c2ccccc2)c2ccccc2)n1`, the IC50 was 10 µM.

As to `COc1ccccc1Nc1nc(N)nc(CCl)n1`, the IC50 is 21 µM (inactive).

`Clc1ccc(CNc2nc(NCc3ccccc3)c3ccccc3n2)cc1`: the IC50 was 3.3 µM.

On to `Cc1ccc(Nc2nc(N)nc(CCl)n2)cc1`, for which the IC50 is 26 µM (inactive).

For the compound `Fc1ccc(CNc2nc(NCc3ccccc3)c3ccccc3n2)cc1`, the IC50 was 2.8 µM.

`Cc1ccc(CNc2nc(NCc3ccccc3)c3ccccc3n2)cc1`: the IC50 is 2.4 µM.

Turning to `COc1cc([N+](=O)[O-])ccc1Nc1nc(N)nc(CCl)n1`, the IC50 is 22 µM (inactive).

Regarding `N#C/C(=C(\O)COC(=O)CCC(=O)c1ccc2c(c1)OCCO2)c1nc2ccccc2[nH]1`, the IC50 was 6.3 µM.

With `COc1ccc(CNc2nc(NCc3ccccc3)c3ccccc3n2)cc1`, the IC50 is 3.3 µM.

`FC(F)(F)c1cc(CNc2nc(NCc3ccccc3)c3ccccc3n2)ccc1Cl`: the IC50 was 4.6 µM.

On to `Cc1cc(OCC(=O)OC/C(O)=C(/C#N)c2nc3ccccc3[nH]2)ccc1Cl`, for which the IC50 was 16 µM (inactive).

For `CN(c1ccccc1)c1nc(N)nc(CCl)n1`, the IC50 is 31 µM (inactive).

With `Fc1ccccc1CNc1nc(NCc2ccccc2)c2ccccc2n1`, the IC50 was 3.4 µM.

With `Cc1ccccc1CNc1nc(NCc2ccccc2)c2ccccc2n1`, the IC50 was 10 µM.

With `CCc1ccc(Nc2nc(N)nc(CCl)n2)cc1`, the IC50 was 18 µM (inactive).

With `Nc1nc(CCl)nc(Nc2ccc(Oc3ccccc3)cc2)n1`, the IC50 is 3.7 µM.

For the compound `Nc1nc(CCl)nc(N2CCCc3ccccc32)n1`, the IC50 is 17 µM (inactive).

In the case of `FC(F)(F)c1ccc(CNc2nc(NCc3ccccc3)c3ccccc3n2)cc1`, the IC50 is 2.5 µM.

For the compound `Cc1c(Cl)cccc1Nc1nc(N)nc(CCl)n1`, the IC50 was 5.9 µM.

`COc1cccc(CNc2nc(NCc3ccccc3)c3ccccc3n2)c1`: the IC50 is 1.7 µM.
